Data set [1] is described as follows: AUC(0 to t) in Beagle dog at 1 mg/kg, iv measured upto 24 hrs by LC-MS/MS analysis. The format is ADME, organism-based, Canis lupus familiaris. Also on record: time < 24 hrs, dose 1 mg/kg, route iv. As to conditions: in vivo. The method in brief:
(§1)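 Male ICR mice (2 mg/kg), male SD rats (1 mg/kg) or male Beagle dogs (1 mg/kg) given a single intravenous dose in 10% PEG400 + 90% PBS adjusted to pH 8.0 with NaOH.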

Data set [2] is described as follows: Volume of distribution at steady state in Sprague-Dawley rat at 1 mg/kg, iv measured upto 24 hrs by LC-MS/MS analysis. In kind it is ADME, organism-based. To be noted: in vivo.
Data set [3] in a line: Drug concentration in ICR mouse plasma at 10 mg/kg, po measured after 6 hrs. The format is ADME, organism-based. A digest of the protocol:
(§2)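 Mice given a single 10 mg/kg dose by oral gavage, 3 mice per time point. Plasma drug levels measured at 1, 3, 6 and 24 h; mean ± SD reported.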

A short description of data set [4]: Drug concentration in ICR mouse plasma at 10 mg/kg, po measured after 1 hr. In kind it is ADME, organism-based. A digest of the protocol: as §2
Data set [5] in a line: Plasma protein binding in human at 1 uM after 5 hrs by equilibrium dialysis based LC-MS/MS analysis. In kind it is ADME, cell-free. A digest of the protocol:
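Equilibrium dialysis of pooled plasma of each species spiked at 1 μM against 0.1 M sodium phosphate, pH 7.4. 5 h at 37 °C with shaking at 60 rpm. Both sides matrix-matched, ACN/IS quench, LC/MS. % bound = 100 − (buffer/plasma peak-area ratio × 100); recovery also calculated. Warfarin as reference.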
On the technique in general: In equilibrium dialysis only unbound substance equilibrates across the membrane.

A short description of data set [6]: Metabolic stability in human hepatocytes assessed as half life at 1 uM measured upto 120 mins in presence of NADPH by LC-MS/MS analysis. To be noted: 2 h. The format is ADME, cell-based, Hepatocyte.
The nature of data set [7]: Metabolic stability in rat hepatocytes assessed as half life at 1 uM measured upto 120 mins in presence of NADPH by LC-MS/MS analysis. The format is ADME, cell-based, Hepatocyte. To be noted: 2 h.
Data set [8] deals with T1, Androgen receptor (Homo sapiens) (UniProt P10275).
T1 sequence (whole entry): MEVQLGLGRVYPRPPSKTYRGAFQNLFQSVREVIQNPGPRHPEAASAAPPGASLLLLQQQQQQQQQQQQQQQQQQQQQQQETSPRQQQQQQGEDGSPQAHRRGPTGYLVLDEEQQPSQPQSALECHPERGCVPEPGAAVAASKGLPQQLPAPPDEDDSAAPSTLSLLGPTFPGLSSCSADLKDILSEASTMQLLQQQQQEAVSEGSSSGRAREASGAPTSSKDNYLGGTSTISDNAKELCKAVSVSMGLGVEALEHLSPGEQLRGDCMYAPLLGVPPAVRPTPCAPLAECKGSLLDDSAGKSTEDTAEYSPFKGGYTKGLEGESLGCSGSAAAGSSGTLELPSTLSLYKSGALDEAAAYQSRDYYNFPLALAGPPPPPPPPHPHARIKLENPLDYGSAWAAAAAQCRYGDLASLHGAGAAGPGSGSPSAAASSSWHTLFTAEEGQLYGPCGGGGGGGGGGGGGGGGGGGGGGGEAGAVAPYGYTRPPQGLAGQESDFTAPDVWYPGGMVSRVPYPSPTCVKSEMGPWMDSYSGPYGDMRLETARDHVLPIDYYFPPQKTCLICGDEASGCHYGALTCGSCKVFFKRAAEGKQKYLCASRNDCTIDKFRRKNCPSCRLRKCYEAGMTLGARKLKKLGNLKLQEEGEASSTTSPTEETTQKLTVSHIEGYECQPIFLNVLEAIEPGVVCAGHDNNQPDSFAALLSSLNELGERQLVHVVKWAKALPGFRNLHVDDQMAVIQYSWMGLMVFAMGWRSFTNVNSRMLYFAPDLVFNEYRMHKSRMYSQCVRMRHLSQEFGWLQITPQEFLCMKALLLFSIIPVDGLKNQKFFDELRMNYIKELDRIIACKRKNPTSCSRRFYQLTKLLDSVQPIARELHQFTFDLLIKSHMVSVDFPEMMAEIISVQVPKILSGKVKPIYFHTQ
The data set can be described thus: Induction of androgen receptor degradation in human VCaP cells at 0.01 uM after 24 hrs by Western blotting analysis relative to control. In kind it is cell-based. A digest of the protocol: (§3)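 VCaP cells treated for 24 h at 10, 100 or 1000 nM. AR protein measured by Western blotting.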
(Immunoblotting shows a protein as a band on a membrane.)

Data set [9] is described as follows: Metabolic stability in monkey hepatocytes assessed as half life at 1 uM measured upto 120 mins in presence of NADPH by LC-MS/MS analysis. In kind it is ADME, cell-based, Macaca mulatta, Hepatocyte. As to conditions: rhesus monkey, 2 h.
Data set [10] can be described thus: Metabolic stability in dog hepatocytes assessed as half life at 1 uM measured upto 120 mins in presence of NADPH by LC-MS/MS analysis. In kind it is ADME, cell-based, Canis lupus familiaris, Hepatocyte. To be noted: 2 h.
Data set [11] is described as follows: Downregulation of KLK3 gene expression in human VCaP cells at 1 nM incubated for 24 hrs by qRT-PCR analysis. In kind it is functional. A digest of the protocol: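 VCaP cells (ATCC) grown in DMEM with Glutamax plus 10% FBS at 37 °C, 5% CO2. Cells treated 24 h; KLK3 mRNA measured by qRT-PCR, expression by comparative CT method, normalised to GAPDH (ΔCT) and then to vehicle control (ΔΔCT).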
Background: Real-time PCR tracks product formation cycle by cycle.

The target of the next data set is Cytochrome P450 2D6 (Homo sapiens, UniProt P10635). In words: Inhibition of CYP2D6 in human liver microsomes preincubated for 5 mins followed by NADPH addition and measured after 10 mins by LC/MS analysis. The format is ADME, Microsome.
In data set [12] the target is T1, Androgen receptor (Homo sapiens). In words: Induction of androgen receptor degradation in human VCaP cells at 1 uM after 24 hrs by Western blotting analysis relative to control. In kind it is cell-based. The method in brief: as §3
Data set [13] is described as follows: Oral bioavailability in ICR mouse at 5 mg/kg measured up to 24 hrs by LC-MS/MS analysis. The format is ADME, organism-based. As to conditions: in vivo. A digest of the protocol:
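Male ICR mice. IV 2 mg/kg and PO 5 mg/kg, both in 10% PEG400 + 90% PBS adjusted to pH 8.0. Plasma sampled to 24 h; F from IV and PO exposure.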

A short description of data set [14]: Half life in ICR mouse at 2 mg/kg, iv measured upto 24 hrs by LC-MS/MS analysis. In kind it is ADME, organism-based. As to conditions: in vivo. The method in brief:
as §1

Data set [15] is described as follows: Drug concentration in CB17 SCID mouse tumor xenografted with human VCaP cells at 12.5 mg/kg, po measured after 24 hrs by LC-MS/MS analysis. In kind it is ADME, organism-based, Neoplasm. To be noted: read-out: Ct. The method in brief:
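SCID mice bearing one VCaP tumour each given a single oral 12.5 mg/kg dose in 100% PEG200. Plasma and tumour tissue collected at 6 and 24 h, 3 mice per time point. Values are mean ± SD.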

The next data set has as its target Cytochrome P450 3A4 (Homo sapiens, UniProt P08684). In words: Inhibition of CYP3A4 in human liver microsomes using testosterone as substrate preincubated for 5 mins followed by NADPH addition and measured after 5 mins by LC/MS analysis. The format is ADME, Microsome.
For another data set, the system named is LNCaP. In words: Growth inhibition in human LNCaP cells incubated for 4 days by WST-8 assay relative to control. In kind it is functional. As to conditions: time 4 day. A digest of the protocol: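 LNCaP cells grown in RPMI 1640 with 10% FBS, treated for 4 days. Viability read by WST-8 assay.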
Data set [16] is described as follows: Metabolic stability in monkey plasma assessed as half life at 1 uM measured upto 120 mins by LC-MS/MS analysis. To be noted: rhesus monkey, 2 h. The format is ADME, cell-free, Macaca mulatta. A digest of the protocol: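 Compound at 1 μM final in pre-warmed plasma of each species, 37 °C for up to 2 h. ACN/IS quench at 0, 5, 15, 30, 60 and 120 min; LC/MS. Procaine as reference (benfluorex for rat). t1/2 = 0.693/slope of ln(fraction remaining) versus time.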

Chain of Cytochrome P450 3A4 (P08684 whole entry): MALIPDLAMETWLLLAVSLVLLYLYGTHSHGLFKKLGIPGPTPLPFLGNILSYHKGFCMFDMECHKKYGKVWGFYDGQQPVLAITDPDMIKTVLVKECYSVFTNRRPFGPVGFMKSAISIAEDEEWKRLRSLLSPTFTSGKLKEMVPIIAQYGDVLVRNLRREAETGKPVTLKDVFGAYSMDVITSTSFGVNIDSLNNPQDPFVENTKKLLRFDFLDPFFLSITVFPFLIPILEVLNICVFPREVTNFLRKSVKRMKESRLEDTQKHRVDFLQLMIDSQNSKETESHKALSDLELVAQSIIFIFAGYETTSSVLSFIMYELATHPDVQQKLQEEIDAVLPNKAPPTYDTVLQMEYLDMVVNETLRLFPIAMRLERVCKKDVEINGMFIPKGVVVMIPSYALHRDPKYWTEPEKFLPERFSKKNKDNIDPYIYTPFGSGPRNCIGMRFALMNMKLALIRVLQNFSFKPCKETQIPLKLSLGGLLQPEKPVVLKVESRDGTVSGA
Chain of Cytochrome P450 2D6 (P10635 whole entry): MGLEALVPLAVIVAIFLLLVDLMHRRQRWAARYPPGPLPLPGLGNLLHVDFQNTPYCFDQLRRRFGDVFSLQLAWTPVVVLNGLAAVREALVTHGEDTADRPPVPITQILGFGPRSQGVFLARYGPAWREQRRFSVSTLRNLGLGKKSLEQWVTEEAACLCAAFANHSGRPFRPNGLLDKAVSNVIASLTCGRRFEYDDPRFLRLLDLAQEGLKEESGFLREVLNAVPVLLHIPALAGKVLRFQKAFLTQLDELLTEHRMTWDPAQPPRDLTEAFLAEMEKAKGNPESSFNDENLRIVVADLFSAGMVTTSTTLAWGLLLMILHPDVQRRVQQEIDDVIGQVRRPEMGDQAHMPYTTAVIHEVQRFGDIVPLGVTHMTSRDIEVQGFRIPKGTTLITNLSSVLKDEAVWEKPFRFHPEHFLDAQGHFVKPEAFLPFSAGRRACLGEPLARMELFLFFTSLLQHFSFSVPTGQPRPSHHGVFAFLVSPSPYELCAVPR

Compound `C[C@H]1CC2(CCN(c3ccc(C(=O)N4CCN(C5CN(c6ccc7c(c6)C(=O)N(C6CCC(=O)NC6=O)C7=O)C5)CC4)cc3)CC2)CN1c1ccc(C#N)c(Cl)c1` (some centres undefined) displayed an AUCt in data set [1] of 3240 ng·h/mL. In addition, the distribution volume (Vdss) (as a rule, a proportionality between amount in the body and measured concentration, not a real space) in data set [2] is 1.3 L/kg. The concentration at 6 h in data set [3] stood at 369 ng/mL. Moreover, the concentration at 1 h in [4] is 495 ng/mL. Also, the PPB in [5] worked out at 99.1%. The t1/2 in data set [6] was greater than 2 h; in data set [7], greater than 2 h; in data set [9], greater than 2 h; in [10], greater than 2 h; in data set [14], 5 h; in data set [16], greater than 2 h. Moreover, the Activity was greater than 95% in [8], 51% in [11] and greater than 95% in data set [12]. The IC50 at Cytochrome P450 2D6 and against Cytochrome P450 3A4 was greater than 10 µM throughout. The same compound displayed a F in data set [13] of 53%. Besides, the concentration at 24 h in [15] was found to be 183 ng/mL. The compound further registered an Imax in the data set on LNCaP of 100%.

(Values after ChEMBL document CHEMBL5331127, “Discovery of ARD-2051 as a Potent and Orally Efficacious Proteolysis Targeting Chimera (PROTAC) Degrader of Androgen Receptor for the Treatment of Advanced Prostate Cancer” (J Med Chem, 2023).)
